Measurements gathered from unrelated publications.
Lines come from different studies, so protocols differ. pIC50: −log10 of the molar value.
Cell line: HepG2
Read-out: cell growth or viability

| Compound | assay | setting | measurement | value |
| --- | --- | --- | --- | --- |
| CN(C)c1cc(NC(=O)Cc2ccccn2)c(O)c2c1C[C@H]1C[C@H]3[C@H](N(C)C)C(O)=C(C(N)=O)C(=O)[C@@]3(O)C(O)=C1C2=O | ATP luminescence | 72 h | IC50 | > 200 µg/mL |
| COc1ccc(C2CC(c3ccc(Nc4nnc(-c5ccc(Cl)cc5)c5ccccc45)cc3)=NN2)cc1 (centres unmarked) | MTT | 72 h | pIC50 | 6.72 |
| CN(C)c1cc(NC(=O)Cc2cccnc2)c(O)c2c1C[C@H]1C[C@H]3[C@H](N(C)C)C(O)=C(C(N)=O)C(=O)[C@@]3(O)C(O)=C1C2=O | ATP luminescence | 72 h | IC50 | > 200 µg/mL |
| Cc1ccc(-c2cc(-c3ccc(N(C)C)cc3)c3c(=O)n(C)c(=O)n(C)c3n2)cc1 | MTT | 48 h | pIC50 | 4.84 |
| CN(C)c1cc(NC(=O)Cc2cnccn2)c(O)c2c1C[C@H]1C[C@H]3[C@H](N(C)C)C(O)=C(C(N)=O)C(=O)[C@@]3(O)C(O)=C1C2=O | ATP luminescence | 72 h | IC50 | > 200 µg/mL |
| Cc1ccc(-c2cc(-c3ccc(Cl)c(F)c3)c3c(=O)n(C)c(=O)n(C)c3n2)cc1 | MTT | 48 h | pIC50 | 4.41 |
| CN(C)c1cc(NC(=O)Cc2cncnc2)c(O)c2c1C[C@H]1C[C@H]3[C@H](N(C)C)C(O)=C(C(N)=O)C(=O)[C@@]3(O)C(O)=C1C2=O | ATP luminescence | 72 h | IC50 | 84.8 µg/mL |
| Cc1ccc(-c2cc(-c3ccc(Cl)c(F)c3)c3c(=O)[nH]c(=O)[nH]c3n2)cc1 | MTT | 48 h | pIC50 | 4.80 |
| CN(C)c1cc(NC(=O)Cc2ccccc2)c(O)c2c1C[C@H]1C[C@H]3[C@H](N(C)C)C(O)=C(C(N)=O)C(=O)[C@@]3(O)C(O)=C1C2=O | ATP luminescence | 72 h | IC50 | 63.7 µg/mL |
| Cc1ccc(-c2cc(-c3ccc(Cl)cc3)c3c(=O)[nH]c(=O)[nH]c3n2)cc1 | MTT | 48 h | pIC50 | 5.07 |
| Nc1n[nH]c2nc(-c3cccc(O)c3)cc(-c3cc4cc(Cl)ccc4nc3N3CCOCC3)c12 | MTT | 72 h | pIC50 | 7.04 |
| CN(C)c1cc(NC(=O)Cc2ncccn2)c(O)c2c1C[C@H]1C[C@H]3[C@H](N(C)C)C(O)=C(C(N)=O)C(=O)[C@@]3(O)C(O)=C1C2=O | ATP luminescence | 72 h | IC50 | 108 µg/mL |
| O=C(O)Cc1csc(NC(=O)c2cc3ccccc3[nH]2)n1 | MTT | 24 h | pIC50 | 4.86 |
| CCCOc1nc(-c2cccc(O)c2)cc(-c2cc3ccccc3nc2N2CCOCC2)c1C#N | MTT | 72 h | pIC50 | 6.57 |
| COc1nc(NCc2cn(-c3ccc(C(=O)Nc4ccccc4)cc3)nn2)nc(OC)n1 | MTT | 72 h | pIC50 | 5.83 |
| COc1ccc2[nH]c(C(=O)Nc3nc(CC(=O)NO)cs3)cc2c1 | MTT | 24 h | pIC50 | 4.88 |
| COc1nc(NCc2cn(-c3ccc(C(=O)Nc4ccc(C(F)(F)F)cc4)cc3)nn2)nc(OC)n1 | MTT | 72 h | pIC50 | 7.19 |
| Cc1ccc(-c2cc(-c3c(Cl)cccc3Cl)c3c(=O)n(C)c(=O)n(C)c3n2)cc1 | MTT | 48 h | pIC50 | 5.13 |
| COc1ccc2nc(N3CCOCC3)c(-c3cc(-c4cccc(O)c4)nc4[nH]nc(N)c34)cc2c1 | MTT | 72 h | pIC50 | 7.06 |
| COc1ccc(-c2cc(-c3cc(OC)ccc3OC)c3c(=O)[nH]c(=O)[nH]c3n2)cc1 | MTT | 48 h | pIC50 | 4.88 |
| COc1ccc2[nH]c(C(=O)Nc3nc(CC(=O)O)cs3)cc2c1 | MTT | 24 h | pIC50 | 4.22 |
| CN(C)c1ccc(O)c2c1C[C@H]1C[C@H]3[C@H](N(C)C)C(O)=C(C(N)=O)C(=O)[C@@]3(O)C(O)=C1C2=O | ATP luminescence | 72 h | IC50 | > 200 µg/mL |
| COc1ccc(-c2cc(-c3cccc(Br)c3)c3c(=O)n(C)c(=O)n(C)c3n2)cc1 | MTT | 48 h | pIC50 | 4.91 |
